Test results taken from paper PMC9798253 (Protein Science : A Publication of the Protein Society, 2023).

Key:
[1] = system: GST-tagged TRD domain of MECP2 (170–325 of NP_004983); assay: Peptide SPOT array binding of ADD peptides to GST-TRD; details: 25 nM GST-TRD; 1 h; ECL detection (anti-GST)
How it was run: (§1)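 The cellulose-bound peptide arrays included alanine-substituted variants. Purified protein was applied for 1 h. Detection used anti-GST (1:12,000) or anti-MBP (1:10,000) for 1 h, then HRP secondary for 1 h.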

[2] = system: GST-TRD (TRD domain of MECP2); assay: GST-pulldown of MBP-ADD; format: binding; details: 1 μg each protein; 25 mM Tris/HCl pH 8, 200 mM KCl; 1 h, 6°C; SDS-PAGE
[3] = system: ADD D529A/D530A/D531A triple mutant; assay: Peptide SPOT array binding of TRD peptides to ADD triple mutant; design: species or system human; details: 25 nM ADD mutant; 1 h; ECL detection
How it was run: as §1

Substance | TRD binding of ADD peptides on SPOT array [1] | further results
ADD 496–510: ADD surface peptide on SPOT array, WT sequence | showed TRD binding with the WT sequence | –
ADD 522–536: ADD surface peptide on SPOT array, WT sequence | showed TRD binding with the WT sequence | –
ADD 592–606: ADD surface peptide on SPOT array, WT sequence | showed TRD binding with the WT sequence | –
MBP-ADD: ADD domain of DNMT3A (476–614 of Q9Y6K1) as maltose‐binding protein (MBP) fusion | – | pulldown of MBP-ADD by GST-TRD [2]: strong and specific pulldown
TRD residues 214–228: 15mer SPOT peptide, TRD residues E214‐T228, WT peptide (EKSPGKLLVKMPFQT) | – | binding of ADD D529A/D530A/D531A triple mutant to TRD peptide on SPOT array [3]: Binding was lost
